Experiments:
[1] = Growth inhibition of human WM266.4 cells expressing BRAF V600E mutant after 5 days by SRB assay; type: functional; details: WM 266-4, 120 h
[2] = target: T1, Serine/threonine-protein kinase B-raf (Homo sapiens, UniProt P15056, V600E); assay: Inhibition of human BRAF V600E mutant expressed in baculovirus system
Outline: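 Isolated purified V600E BRAF kinase with a 45 min incubation. Enzyme inhibition measured and IC50 derived. Run in triplicate, with one compound measured once.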

[3] = target: T1, Serine/threonine-protein kinase B-raf; assay: Inhibition of BRAF V600E mutant ERK phosphorylation in human WM266.4 cells; type: cell-based
Outline: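 WM266.4 melanoma cells, which carry mutant V600E BRAF, exposed to inhibitor for 6 h. ERK phosphorylation (pERK) measured and IC50 derived. Run in triplicate, with a few compounds measured once.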

[4] = Oral bioavailability in BALB/cAnNCrl mouse at 10 mg/kg; type: ADME, organism-based; details: in vivo
Outline: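 Female BALB/cAnNCrl mice, at least 6 weeks old. The oral arm was gavage at 10 mL/kg in DMSO/water 1:19. The iv arm was 2 mg/kg (~4 μmol/kg) at 10 mL/kg in DMSO/Tween-20/water 10:1:89, sampled at seven or eight points from 5 min to 18 or 24 h. Three mice per time point, terminal cardiac blood, plasma.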

[5] = Tmax in BALB/cAnNCrl mouse at 10 mg/kg, po; type: ADME, organism-based; set-up: dose 10 mg/kg, route oral; details: in vivo
Outline: (§1)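 Female BALB/cAnNCrl mice, at least 6 weeks old, dosed once by oral gavage at 10 mL/kg in DMSO/water 1:19 v/v. Blood was taken at six or eight time points from 15 min to 18 or 24 h, three mice per time point, by terminal cardiac puncture under halothane or isoflurane into heparinized syringes. Plasma was snap frozen and stored at -70 °C.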

[6] = Half life in BALB/cAnNCrl mouse at 10 mg/kg, po; type: ADME, organism-based; set-up: dose 10 mg/kg, route oral; details: in vivo; outline: as §1
[7] = Cmax in BALB/cAnNCrl mouse at 10 mg/kg, po; type: ADME, organism-based; set-up: dose 10 mg/kg, route oral; details: in vivo; outline: as §1

T1 sequence (P15056 2-766 V600E limits assumed): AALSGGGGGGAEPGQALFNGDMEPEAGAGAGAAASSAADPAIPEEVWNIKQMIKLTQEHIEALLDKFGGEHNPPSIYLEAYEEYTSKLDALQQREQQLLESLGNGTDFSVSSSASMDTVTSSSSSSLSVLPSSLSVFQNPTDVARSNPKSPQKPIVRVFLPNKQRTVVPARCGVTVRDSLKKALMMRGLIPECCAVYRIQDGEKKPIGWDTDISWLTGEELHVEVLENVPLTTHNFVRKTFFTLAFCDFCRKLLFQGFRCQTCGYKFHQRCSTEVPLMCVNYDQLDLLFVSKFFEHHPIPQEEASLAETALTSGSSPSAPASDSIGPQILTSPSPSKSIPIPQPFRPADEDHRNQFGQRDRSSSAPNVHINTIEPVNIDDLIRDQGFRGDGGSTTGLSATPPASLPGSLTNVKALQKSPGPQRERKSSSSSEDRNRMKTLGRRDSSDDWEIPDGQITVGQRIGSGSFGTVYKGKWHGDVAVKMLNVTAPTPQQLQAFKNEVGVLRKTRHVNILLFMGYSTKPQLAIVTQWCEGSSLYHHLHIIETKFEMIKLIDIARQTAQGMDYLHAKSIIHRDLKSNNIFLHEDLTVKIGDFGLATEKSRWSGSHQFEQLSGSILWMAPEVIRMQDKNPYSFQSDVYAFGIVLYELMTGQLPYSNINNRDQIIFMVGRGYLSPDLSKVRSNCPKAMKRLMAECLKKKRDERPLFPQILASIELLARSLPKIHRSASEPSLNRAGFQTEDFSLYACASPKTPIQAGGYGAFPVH

Compound	GI50 [1] [nM]	IC50 [2] [nM]	IC50 [3] [nM]	bioavailability [4] [%]	Tmax [5] [min]	half-life [6] [min]	Cmax [7] [µM]
CC(C)(C)c1cc(NC(=O)Nc2ccc(Oc3ccnc4[nH]c(=O)[nH]c34)cc2)n(-c2ccc(F)cc2)n1	540	124	411				
Cn1c(=O)[nH]c2nccc(Oc3ccc(NC(=O)Nc4cc(C(C)(C)C)nn4-c4cccnc4)cc3)c21	590	390	830				
CCCn1nc(C(C)(C)C)cc1NC(=O)Nc1ccc(Oc2ccnc3[nH]c(=O)[nH]c23)cc1	9500	83	10800				
CC(C)(C)c1cc(NC(=O)Nc2ccc(Oc3ccnc4[nH]c(=O)[nH]c34)cc2)n(C(C)(C)C)n1	26000	1190	33000				
CC(C)(C)c1csc(NC(=O)Nc2ccc(Oc3ccnc4[nH]c(=O)[nH]c34)cc2)n1	10400	7800					
O=C(Nc1ccc(Oc2ccnc3[nH]c(=O)[nH]c23)cc1)Nc1nnc(C2CCCO2)s1 (stereo not given)	48900	170	58000				
CC(C)(C)c1cc(NC(=O)Nc2ccc(Oc3ccnc4[nH]c(=O)[nH]c34)cc2)n(-c2ccccn2)n1	3400	210	6400				
CC(C)(C)c1cc(NC(=O)Nc2ccc(Oc3ccnc4[nH]c(=O)[nH]c34)cc2)n(-c2ccc(F)cc2F)n1	1230	104	1190				
Cn1nc(C(C)(C)C)cc1NC(=O)Nc1ccc(Oc2ccnc3[nH]c(=O)[nH]c23)cc1	12900	33	28000				
CC(C)(C)c1cc(NC(=O)Nc2ccc(Oc3ccnc4[nH]c(=O)[nH]c34)c3ccccc23)n(-c2ccc(F)cc2)n1	20	240	203				
CC(C)(C)c1cc(NC(=O)Nc2ccc(Sc3ccnc4[nH]c(=O)[nH]c34)cc2)n(-c2ccccc2)n1	12	215	70				
Cc1ccc(-n2nc(C(C)(C)C)cc2NC(=O)Nc2ccc(Sc3ccnc4[nH]c(=O)[nH]c34)cc2)cc1	259	2200	234				
CC(C)(C)c1cc(NC(=O)Nc2ccc(Oc3ccnc4[nH]c(=O)[nH]c34)cc2)n(Cc2ccccc2)n1	10100	147	13400				
Cc1ccc(-n2nc(C(C)(C)C)cc2NC(=O)Nc2ccc(Oc3ccnc4[nH]c(=O)[nH]c34)c3ccccc23)cc1	31	670	14				
Cn1c(=O)[nH]c2nccc(Oc3ccc(NC(=O)Nc4cc(C(C)(C)C)nn4-c4ccc(F)cc4)c4ccccc34)c21	47	313	35				
Cn1c(=O)[nH]c2nccc(Oc3ccc(NC(=O)Nc4cc(C(C)(C)C)nn4-c4cccnc4)c4ccccc34)c21	69	790	100	5	30	48	4.21
Cn1c(=O)[nH]c2c(Oc3ccc(NC(=O)Nc4cc(C(C)(C)C)nn4-c4ccccc4)c4ccccc34)ccnc21	167	6900	27				
Cc1ccc(-n2nc(C(C)(C)C)cc2NC(=O)Nc2ccc(Oc3ccnc4c3[nH]c(=O)n4C)c3ccccc23)cc1	1090	6300	70				
Cn1nc(C(C)(C)C)cc1NC(=O)Nc1ccc(Oc2ccnc3c2[nH]c(=O)n3C)c2ccccc12	470	197	470				

Source: ChEMBL document CHEMBL1156296, “Development of novel, highly potent inhibitors of V-RAF murine sarcoma viral oncogene homologue B1 (BRAF): increasing cellular potency through optimization of a distal heteroaromatic group” (J Med Chem, 2010)
